Data as given in ChEMBL document CHEMBL3112493, “Synthesis of 2,6-disubstituted benzylamine derivatives as reversible selective inhibitors of copper amine oxidases” (Bioorg Med Chem, 2014).
The source made the active and inactive calls. The calls are words filed in the database; no cut-off is given here.

Legend:
[1] = Acute toxicity in ip dosed Swiss mouse assessed as appearance of tonic-clonic convulsion followed by respiratory block measured after 15 to 20 mins; assay type: organism-based; conditions: in vivo
[2] = species: Sus scrofa; test: Reversible inhibition of porcine serum BAO using [7-14C]-benzylamine as substrate assessed as residual activity at 4 times IC50 preincubated for 5 mins followed by 10 fold dilution relative to control
Method in brief: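 Solutions were diluted 1:10 and 1:100, and portions were dialyzed against water at 4 °C for 24 h. Activity was read with saturating [7-14C]benzylamine; the reaction was stopped with 3 N HCl and labeled benzaldehyde extracted into ethyl acetate and counted.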

[3] = target: T1, Amine oxidase [flavin-containing] B (Rattus norvegicus, UniProt P19643); test: Inhibition of rat liver MAO-B using 2-phenyl[1-14C]-ethylamine/[7-14C]-benzylamine as substrate preincubated for 30 mins followed by substrate addition
T1 sequence (P19643 whole entry): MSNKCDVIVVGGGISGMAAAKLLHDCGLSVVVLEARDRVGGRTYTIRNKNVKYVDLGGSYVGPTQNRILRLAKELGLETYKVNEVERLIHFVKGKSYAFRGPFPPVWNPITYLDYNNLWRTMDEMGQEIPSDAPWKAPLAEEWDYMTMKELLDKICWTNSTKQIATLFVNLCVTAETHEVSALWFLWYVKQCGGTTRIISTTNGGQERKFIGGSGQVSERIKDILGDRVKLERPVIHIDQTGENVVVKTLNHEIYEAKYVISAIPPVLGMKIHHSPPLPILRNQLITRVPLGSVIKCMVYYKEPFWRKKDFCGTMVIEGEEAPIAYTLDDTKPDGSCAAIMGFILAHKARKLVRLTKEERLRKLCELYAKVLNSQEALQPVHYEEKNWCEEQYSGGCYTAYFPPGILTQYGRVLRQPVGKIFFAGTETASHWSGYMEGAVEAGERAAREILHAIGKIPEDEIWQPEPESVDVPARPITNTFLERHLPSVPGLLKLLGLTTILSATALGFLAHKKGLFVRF
Method in brief: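 MAO B source was rat liver mitochondria, obtained by 1:10 homogenization in 0.01 M phosphate pH 7.4 with 0.25 M sucrose, then centrifugation at 1000g and 10,000g (20 min each). Mitochondria were preincubated with inhibitor (6 concentrations) for 30 min at 30 °C. Saturating 2-phenyl[1-14C]ethylamine was then added and activity measured radiochemically.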

[4] = target: T2, Diamine oxidase [copper-containing] (Sus scrofa, UniProt Q9TRC7); test: Inhibition of porcine kidney DAO using [1,4-14C]-putrescine as substrate preincubated for 30 mins followed by substrate addition
T2 sequence (Q9TRC7 whole entry): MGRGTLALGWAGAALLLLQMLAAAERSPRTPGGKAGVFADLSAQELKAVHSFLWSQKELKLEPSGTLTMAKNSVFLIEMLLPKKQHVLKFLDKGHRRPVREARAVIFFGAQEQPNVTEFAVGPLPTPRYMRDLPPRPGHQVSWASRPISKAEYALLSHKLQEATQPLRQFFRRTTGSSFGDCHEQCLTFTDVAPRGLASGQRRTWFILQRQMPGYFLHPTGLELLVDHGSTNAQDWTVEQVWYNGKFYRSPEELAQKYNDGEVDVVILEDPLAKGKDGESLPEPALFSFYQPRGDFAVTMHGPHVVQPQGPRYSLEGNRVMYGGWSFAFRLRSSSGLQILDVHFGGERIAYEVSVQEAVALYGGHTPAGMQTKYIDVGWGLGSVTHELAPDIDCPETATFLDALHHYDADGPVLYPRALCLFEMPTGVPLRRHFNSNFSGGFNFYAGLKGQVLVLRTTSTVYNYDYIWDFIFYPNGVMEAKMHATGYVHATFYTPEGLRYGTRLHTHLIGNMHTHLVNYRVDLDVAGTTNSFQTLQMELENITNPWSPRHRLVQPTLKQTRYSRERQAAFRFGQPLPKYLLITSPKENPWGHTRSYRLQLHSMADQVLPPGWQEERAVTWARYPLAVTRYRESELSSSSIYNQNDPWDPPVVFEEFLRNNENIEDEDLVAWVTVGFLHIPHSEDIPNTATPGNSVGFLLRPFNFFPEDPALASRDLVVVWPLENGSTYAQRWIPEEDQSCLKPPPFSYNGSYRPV
Method in brief: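 Porcine kidney diamine oxidase was preincubated with inhibitor at 6 concentrations for 30 min at 30 °C. Saturating [1,4-14C]putrescine was then added and activity was determined radiochemically. In some cases H2O2 production was measured by the 4-aminoantipyrine method.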

[5] = target: T3, Protein-lysine 6-oxidase (Sus scrofa, UniProt P45845); test: Inhibition of porcine aorta lysyl oxidase preincubated for 30 mins followed by substrate addition
T3 sequence (P45845 whole entry): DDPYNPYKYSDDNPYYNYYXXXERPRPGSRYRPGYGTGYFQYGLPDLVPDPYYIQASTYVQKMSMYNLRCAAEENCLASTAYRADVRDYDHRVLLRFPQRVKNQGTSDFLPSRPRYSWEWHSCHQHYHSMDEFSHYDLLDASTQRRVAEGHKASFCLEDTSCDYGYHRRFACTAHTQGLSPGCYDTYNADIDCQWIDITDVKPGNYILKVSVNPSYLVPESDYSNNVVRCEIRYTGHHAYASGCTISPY
Method in brief: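 Porcine aorta lysyl oxidase, prepared in-house. Enzyme was preincubated with inhibitor at 6 concentrations for 30 min at 30 °C. Saturating tritiated protein-bound lysine substrate was then added and activity was measured radiochemically. In some cases H2O2 production was followed instead, by the 4-aminoantipyrine method.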

[6] = Inhibition of porcine serum BAO using [7-14C]-benzylamine as substrate preincubated for 30 mins followed by substrate addition; parameters: species or system Sus scrofa
Method in brief: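 Porcine serum benzylamine oxidase was preincubated with inhibitor at 6 concentrations for 30 min at 30 °C. [7-14C]Benzylamine was then added at a saturating level and radiochemical activity was measured. In some cases H2O2 formation was followed by the 4-aminoantipyrine method.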

[7] = species: Sus scrofa; test: Mixed-type inhibition of porcine serum BAO using [7-14C]-benzylamine as substrate by Lineweaver-Burk plot analysis
[8] = species: Sus scrofa; test: Non-competitive inhibition of porcine serum BAO using [7-14C]-benzylamine as substrate by Lineweaver-Burk plot analysis
[9] = Oral bioavailability in rat; assay type: ADME, organism-based; conditions: in vivo
[10] = Half life in rat; assay type: ADME, organism-based; conditions: in vivo

SMILES	LD50 [1] [mg/kg]	Activity [2] [%]	IC50 [3] [mM]	IC50 [4] [mM]	IC50 [5] [mM]	IC50 [6] [µM]	inhibition mode (qualitative) [7]	inhibition [8]	bioavailability [9] [%]	half-life [10] [min]
Cl.NCc1c(OCCO)cccc1OCCO	> 1000	50	> 1	> 1	> 1	2.6	Active	–	–	–
CCCCOc1cccc(OCCCC)c1CN.Cl	25	50	> 1	> 1	> 1	0.14	–	Active	–	–
CCCCc1cccc(CCCC)c1CN.Cl	54	> 80	> 1	> 1	> 1	14	Active	–	–	–
CCCc1cccc(CCC)c1CN.Cl	55	> 80	> 1	> 1	> 1	15	Active	–	–	–
COCc1cccc(COC)c1CN.Cl	240	> 80	> 1	> 1	> 1	> 1000	Active	–	–	–
CCOc1ccccc1CN	–	–	> 1	> 1	> 1	> 1000	–	–	–	–
CCCOc1cccc(OCCC)c1CN.Cl	37	50	> 1	> 1	> 1	–	Active	–	–	–
CCOc1cccc(OCC)c1CN.Cl	74	50	> 1	> 1	> 1	0.18	Active	–	–	–
CC(C)Oc1cccc(OC(C)C)c1CN	–	–	> 1	> 1	> 1	> 1000	–	–	–	–
COc1cccc(OC)c1CN.Cl	120	> 80	0.19	> 1	> 1	120	Active	–	–	–
NCc1ccccc1O	–	–	> 1	> 1	> 1	> 1000	–	–	–	–
CCOc1cncc(OCC)c1CN	–	–	–	–	–	–	–	–	51.5	120
CCc1cccc(CC)c1CN.Cl	92	> 80	> 1	> 1	> 1	–	Active	–	–	–
NCc1c(O)cccc1O	–	–	> 1	> 1	> 1	> 1000	–	–	–	–
NCc1ccccc1CO	–	–	> 1	> 1	> 1	> 1000	–	–	–	–
CCOCc1cccc(COCC)c1CN	–	–	> 1	> 1	> 1	> 1000	–	–	–	–
Cl.NCc1c(OCCCO)cccc1OCCCO	690	50	> 1	> 1	> 1	0.55	Active	–	–	–
Cl.NCc1c(OCCCCO)cccc1OCCCCO	540	50	> 1	> 1	> 1	0.066	Active	–	–	–
